Results from ChEMBL document CHEMBL1122419, “alpha-Adrenergic activities of some substituted 2-(aminomethyl)imidazolines” (J Med Chem, 1983).

Legend:
[1] = biological target: Adrenergic receptor alpha-2 (Rattus norvegicus) (UniProt P22086+P19328+P22909); assay: Clonidine antagonistic activity against alpha-2 adrenergic receptor in isolated, field -simulated vas deferens from rats; format: functional
Method in brief: (§1)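 Field-stimulated vas deferens from Sprague-Dawley rats (250-350 g). pA2 estimated from one or two test-compound concentrations, with at least three tissues per concentration. Agonist challenged was clonidine for α2 and methoxamine for α1.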

[2] = biological target: T1, Alpha-2A adrenergic receptor (Bos taurus, UniProt Q28838); assay: Binding affinity against alpha-2 adrenergic receptor from calf cerebral cortex, using [3H]clonidine as the radioligand; format: tissue-based
T1 sequence (Q28838 whole entry): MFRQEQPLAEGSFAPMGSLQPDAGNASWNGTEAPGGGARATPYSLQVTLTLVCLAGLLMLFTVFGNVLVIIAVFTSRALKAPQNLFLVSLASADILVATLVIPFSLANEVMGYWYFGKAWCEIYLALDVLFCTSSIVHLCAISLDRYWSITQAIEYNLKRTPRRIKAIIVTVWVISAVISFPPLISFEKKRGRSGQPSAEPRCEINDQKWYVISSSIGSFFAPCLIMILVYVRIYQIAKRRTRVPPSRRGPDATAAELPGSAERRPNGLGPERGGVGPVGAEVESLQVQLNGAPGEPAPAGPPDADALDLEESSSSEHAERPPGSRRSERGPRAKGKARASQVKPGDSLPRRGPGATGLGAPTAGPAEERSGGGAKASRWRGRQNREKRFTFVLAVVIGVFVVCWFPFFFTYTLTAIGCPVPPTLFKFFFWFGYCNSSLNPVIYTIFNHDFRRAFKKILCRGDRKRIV

[3] = biological target: T2, Adrenergic receptor alpha-2 (Rattus norvegicus, UniProt P22086+P19328+P22909); assay: Agonistic activity against alpha alpha-2 adrenergic receptor in isolated, field -simulated vas deferens from rats; format: functional
T2 sequence (P22086 whole entry): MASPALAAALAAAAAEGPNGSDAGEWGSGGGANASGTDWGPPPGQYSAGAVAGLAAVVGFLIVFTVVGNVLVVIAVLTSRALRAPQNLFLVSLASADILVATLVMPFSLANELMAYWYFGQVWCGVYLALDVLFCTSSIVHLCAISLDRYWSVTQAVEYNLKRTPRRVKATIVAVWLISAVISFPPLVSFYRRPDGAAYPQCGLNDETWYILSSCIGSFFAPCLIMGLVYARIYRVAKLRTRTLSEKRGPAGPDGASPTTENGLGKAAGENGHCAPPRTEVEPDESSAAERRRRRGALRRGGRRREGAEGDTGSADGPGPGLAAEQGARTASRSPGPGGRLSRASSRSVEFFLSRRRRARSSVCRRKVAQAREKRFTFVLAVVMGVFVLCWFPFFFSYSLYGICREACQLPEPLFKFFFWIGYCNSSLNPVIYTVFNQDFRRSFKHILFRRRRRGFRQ
T2 sequence (P19328 whole entry): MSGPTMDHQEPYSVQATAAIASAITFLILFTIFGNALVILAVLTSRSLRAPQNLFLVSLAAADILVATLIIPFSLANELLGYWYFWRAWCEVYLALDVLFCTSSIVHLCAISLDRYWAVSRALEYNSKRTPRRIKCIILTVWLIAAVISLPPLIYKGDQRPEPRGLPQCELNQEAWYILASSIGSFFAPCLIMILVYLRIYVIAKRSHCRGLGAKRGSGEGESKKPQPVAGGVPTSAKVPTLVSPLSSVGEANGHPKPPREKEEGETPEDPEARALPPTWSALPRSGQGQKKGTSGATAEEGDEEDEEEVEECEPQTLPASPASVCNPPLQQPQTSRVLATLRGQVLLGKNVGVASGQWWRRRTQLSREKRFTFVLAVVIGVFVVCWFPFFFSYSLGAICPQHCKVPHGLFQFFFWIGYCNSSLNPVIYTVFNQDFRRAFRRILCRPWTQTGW
T2 sequence (P22909 whole entry): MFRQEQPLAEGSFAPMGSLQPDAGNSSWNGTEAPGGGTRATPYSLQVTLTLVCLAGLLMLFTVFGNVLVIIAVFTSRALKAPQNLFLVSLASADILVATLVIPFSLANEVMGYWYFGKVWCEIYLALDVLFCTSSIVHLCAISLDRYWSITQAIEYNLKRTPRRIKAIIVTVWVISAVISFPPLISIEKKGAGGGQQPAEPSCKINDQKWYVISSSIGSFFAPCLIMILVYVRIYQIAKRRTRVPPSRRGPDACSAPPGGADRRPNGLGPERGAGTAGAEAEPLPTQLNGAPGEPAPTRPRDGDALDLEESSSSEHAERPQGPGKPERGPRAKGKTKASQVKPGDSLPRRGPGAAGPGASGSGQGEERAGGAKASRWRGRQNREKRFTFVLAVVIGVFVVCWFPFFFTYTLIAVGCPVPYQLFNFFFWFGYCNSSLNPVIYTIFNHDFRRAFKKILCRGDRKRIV

[4] = biological target: T3, Adrenergic receptor alpha-1 (Rattus norvegicus, UniProt P15823+P23944+P43140); assay: Agonist activity against alpha-1 adrenergic receptor from rat vas deferens; format: functional
T3 sequence (P15823 whole entry): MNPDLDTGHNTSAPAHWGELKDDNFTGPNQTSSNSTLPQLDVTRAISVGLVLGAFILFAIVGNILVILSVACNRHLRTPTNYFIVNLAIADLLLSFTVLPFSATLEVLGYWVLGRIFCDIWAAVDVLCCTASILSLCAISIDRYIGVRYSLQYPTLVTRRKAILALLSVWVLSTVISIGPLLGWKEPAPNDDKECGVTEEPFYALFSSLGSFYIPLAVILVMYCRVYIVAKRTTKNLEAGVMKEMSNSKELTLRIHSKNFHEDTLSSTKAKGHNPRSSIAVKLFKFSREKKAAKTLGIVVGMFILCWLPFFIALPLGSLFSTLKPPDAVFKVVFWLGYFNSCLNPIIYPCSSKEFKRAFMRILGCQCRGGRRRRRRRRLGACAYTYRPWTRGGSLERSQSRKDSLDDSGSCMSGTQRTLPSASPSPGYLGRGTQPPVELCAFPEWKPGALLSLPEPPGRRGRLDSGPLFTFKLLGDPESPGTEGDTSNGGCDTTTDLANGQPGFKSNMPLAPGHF
T3 sequence (P23944 whole entry): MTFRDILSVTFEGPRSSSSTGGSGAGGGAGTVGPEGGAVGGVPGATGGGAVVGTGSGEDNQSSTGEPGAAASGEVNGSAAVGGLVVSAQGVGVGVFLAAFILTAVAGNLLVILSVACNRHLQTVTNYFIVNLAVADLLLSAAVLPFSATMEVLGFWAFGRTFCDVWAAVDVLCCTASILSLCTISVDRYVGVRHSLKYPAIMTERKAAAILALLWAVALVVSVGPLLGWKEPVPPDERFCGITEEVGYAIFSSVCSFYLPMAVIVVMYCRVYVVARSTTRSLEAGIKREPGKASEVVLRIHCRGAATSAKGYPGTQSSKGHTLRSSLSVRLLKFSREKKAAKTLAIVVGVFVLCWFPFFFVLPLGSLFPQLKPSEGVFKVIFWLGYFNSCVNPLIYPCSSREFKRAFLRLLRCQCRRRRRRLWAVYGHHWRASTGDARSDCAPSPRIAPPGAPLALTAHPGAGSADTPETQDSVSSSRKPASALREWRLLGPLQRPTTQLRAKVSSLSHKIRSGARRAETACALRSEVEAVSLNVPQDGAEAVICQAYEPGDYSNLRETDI
T3 sequence (P43140 whole entry): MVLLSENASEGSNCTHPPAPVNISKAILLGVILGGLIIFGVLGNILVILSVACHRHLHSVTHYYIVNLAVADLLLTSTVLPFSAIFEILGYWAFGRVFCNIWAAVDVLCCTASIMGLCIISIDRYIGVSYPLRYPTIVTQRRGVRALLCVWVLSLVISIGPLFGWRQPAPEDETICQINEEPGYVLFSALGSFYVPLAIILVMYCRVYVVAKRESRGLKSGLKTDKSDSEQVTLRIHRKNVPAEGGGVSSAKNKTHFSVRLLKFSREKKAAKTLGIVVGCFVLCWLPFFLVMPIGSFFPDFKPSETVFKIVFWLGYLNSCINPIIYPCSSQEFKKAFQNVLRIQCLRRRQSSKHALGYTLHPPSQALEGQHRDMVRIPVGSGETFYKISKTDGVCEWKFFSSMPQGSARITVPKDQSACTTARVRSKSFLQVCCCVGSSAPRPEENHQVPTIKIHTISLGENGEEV

[5] = biological target: T3, Adrenergic receptor alpha-1; assay: Methoxamine antagonistic activity against alpha-1 adrenergic receptor in isolated, field -simulated vas deferens from rats; format: functional, tissue-based; method in brief: as §1
[6] = biological target: T2, Adrenergic receptor alpha-2; assay: Agonistic activity against alpha-2 adrenergic receptor in isolated, field -simulated vas deferens from rats; format: functional
Method in brief: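 Field-stimulated vas deferens from Sprague-Dawley rats (250-350 g), pretreated with prazosin (78 nM). α2 agonism scored as inhibition of stimulation-induced contractions. […] Agonist activity confirmed by complete reversal of the inhibition by rauwolscine (280 nM).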

Compound | pA2 [1] | Ki [2] | EC50 [3] | EC50 [4] | pA2 [5] | EC50 [6]
Cc1ccc(N(CC2=NCCN2)c2ccccc2)cc1 | 7.5 |  | > 1000 nM | > 1000 nM | 7.6 | 
Cc1ccc(N(CC2=NCCN2)c2cccc(O)c2)cc1 | 7.8 |  |  |  |  | 
Oc1cccc(NCC2=NCCN2)c1 |  | 7.1 nM | 74 nM | 61 nM |  | 
CCN(CC1=NCCN1)c1ccc(C)cc1 | 7.1 | 14 nM | > 1000 nM | 1600 nM |  | 

Next, values leading:

pA2 [1] | Ki [2] | EC50 [3] | EC50 [4] | pA2 [5] | EC50 [6] | Compound
5.6 | 14 nM | > 2000 nM | 340 nM |  |  | Cc1ccc(NCC2=NCCN2)cc1
 |  |  | 50 nM |  | 53 nM | Clc1ccccc1NCC1=NCCN1
7 | 3.3 nM | > 2000 nM | 300 nM |  |  | Cc1ccc(N(C)CC2=NCCN2)cc1
6.5 | 70 nM | > 1000 nM | > 1000 nM | 6 |  | Cc1ccc(N(CC2=NCCN2)C2CCCCC2)cc1
